This is an account of results in ChEMBL document CHEMBL1130049, “Synthesis and oral efficacy of a 4-(butylethylamino)pyrrolo[2,3-d]pyrimidine: a centrally active corticotropin-releasing factor1 receptor antagonist” (J Med Chem, 1997).

In general, Cmax refers to the maximum level reached in the sampled fluid or tissue. The term clearance denotes the volume of plasma or blood freed of the substance per unit of time. By Ki is commonly meant a measure of affinity in units of concentration, obtained from inhibition or displacement. One may read the IC50 as the concentration that gives 50% inhibition. A higher IC50 goes with a need for much substance. By Vdss is commonly meant a proportionality between amount in the body and measured concentration, not a real space. Low readings indicate confinement near the circulation, high ones extensive tissue distribution.

Data set [1] is described as follows: Maximal plasma concentration in rat. The class given is ADME, organism-based. The gist of the method:
(§1)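 Male Sprague-Dawley rats (300–350 g) had jugular cannulae placed under pentobarbital the day before dosing. Groups of n = 4 got 5 mg/kg iv bolus (DMSO/emulphor/saline 5:5:90) or 10 mg/kg po (DMSO/emulphor/water 5:5:90). Serial plasma was taken to 24 h (iv) or 8 h (po) and assayed by HPLC-UV at 300 nm. AUC was by linear trapezoid, CL = dose/AUC, Vdss = CL×MRT, and F from dose-normalised po/iv AUC.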

The nature of data set [2]: Plasma clearance in rat. The data set is classed as ADME, organism-based. The gist of the method:
as §1

Data set [3] addresses Corticotropin-releasing factor receptor 2 (Rattus norvegicus, UniProt P47866). Put plainly: Inhibition of binding of [125I]-Tyr0-sauvagine to Corticotropin releasing hormone receptor 2 (CRF2).
Data set [4] can be described thus: Oral bioavailability in rat. The data set is classed as ADME, organism-based. The following applies: in vivo, read-out: Bioavailabiility. The gist of the method: as §1
The target in data set [5] is T1, Corticotropin-releasing factor receptor 1 (Rattus norvegicus, UniProt P35353).
T1 sequence (P35353 whole entry): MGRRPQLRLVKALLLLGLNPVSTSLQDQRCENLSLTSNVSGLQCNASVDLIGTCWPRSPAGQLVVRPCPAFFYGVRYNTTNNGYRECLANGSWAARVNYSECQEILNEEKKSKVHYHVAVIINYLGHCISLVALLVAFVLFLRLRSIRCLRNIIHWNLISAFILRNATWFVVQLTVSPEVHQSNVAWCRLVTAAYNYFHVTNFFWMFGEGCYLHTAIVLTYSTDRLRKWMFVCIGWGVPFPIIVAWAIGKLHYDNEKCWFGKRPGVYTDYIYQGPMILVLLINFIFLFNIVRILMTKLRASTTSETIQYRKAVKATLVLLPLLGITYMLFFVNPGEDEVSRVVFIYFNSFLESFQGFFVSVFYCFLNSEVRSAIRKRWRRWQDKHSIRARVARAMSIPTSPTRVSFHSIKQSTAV
The experiment in a line: Inhibition of binding of 70 pM [125I]-Try0-o-Corticotropin-releasing Factor (CFR) to Corticotropin releasing hormone receptor 1 in Rat brain membrane. The class given is cell membranes.

The species named for data set [6] is Rattus norvegicus. Put plainly: Volume of distribution in steady state in rat. The data set is classed as ADME, organism-based. Particulars: in vivo. The gist of the method:
as §1

For data set [7], the species on record is Rattus norvegicus. The experiment in a line: Half life in rat. The class given is ADME, organism-based. The following applies: in vivo. The gist of the method:
as §1

Where only a bound is given, the exact number is not on record here.

Corticotropin-releasing factor receptor 2, sequence (P47866 whole entry): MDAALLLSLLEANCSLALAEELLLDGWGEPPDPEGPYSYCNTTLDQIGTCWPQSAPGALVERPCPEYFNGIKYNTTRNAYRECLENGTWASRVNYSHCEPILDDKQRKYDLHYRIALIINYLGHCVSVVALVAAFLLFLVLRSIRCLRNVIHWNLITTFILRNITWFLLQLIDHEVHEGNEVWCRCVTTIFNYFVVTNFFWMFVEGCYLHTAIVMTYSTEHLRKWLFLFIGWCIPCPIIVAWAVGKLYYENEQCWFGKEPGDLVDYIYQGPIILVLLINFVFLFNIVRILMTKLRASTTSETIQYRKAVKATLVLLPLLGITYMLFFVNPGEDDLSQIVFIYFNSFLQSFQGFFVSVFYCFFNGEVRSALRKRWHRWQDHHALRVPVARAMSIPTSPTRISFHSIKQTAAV

With `CCCCN(CC)c1nc(C)nc2c1c(C)cn2-c1c(C)cc(C)cc1C` [CP-154526], the peak concentration (Cmax) in data set [1] is 367 ng/mL. For the same compound, the clearance in data set [2] worked out at 82 mL/min/kg. In data set [3], the Ki is more than 10000 nM. Besides, in data set [4], the bioavailability was determined as 37%. Further, the IC50 in data set [5] amounted to 5.5 nM. For the same compound, the volume of distribution (Vdss) in the data set listed under Rattus norvegicus [6] was found to be 6.7 L/kg. This compound returned a T1/2 in the data set listed under Rattus norvegicus [7] of 1.5 h.
